Converted amounts (≈) assume the structure as drawn.
Columns and labels:
[1] = tested on: Rattus norvegicus; assay: Tested for hypolipidemic activity in male rats, cholesterol was determined in serum at 10 mg/kg; assay type: functional
Outline: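 Groups of eight male Wistar rats (200–230 g) dosed orally in PEG 400, either daily for 7 days (killed 24 h after the last dose) or for 4 days with a second dose on day 4 (killed 16 h later). Fasted 16 h. Paired sera pooled, lipoproteins separated by ultracentrifugation (1.006 and 1.040 g/cm³), HDL taken as the infranatant. Cholesterol measured enzymatically; % vs vehicle, mean ± SEM of four pools.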

[2] = tested on: Rattus norvegicus; assay: Hypolipidemic activity was determined in male rats, and high-density lipoprotein level was determined at 10 mg/kg; assay type: functional
Outline: (§1)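 Male Wistar rats (200–230 g), eight per group, were dosed orally in PEG 400 at 8 a.m. for 4 days, plus a second dose at 4 p.m. on day 4. Rats were fasted 16 h and killed 16 h after the last dose. Sera from pairs of rats were pooled. LDL (up to 1.040 g/cm³) was separated by ultracentrifugation and the HDL infranatant taken. Cholesterol was measured enzymatically. Results are % versus vehicle control, mean ± SEM of four pools, Student's t test.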

[3] = tested on: Rattus norvegicus; assay: Hypolipidemic activity was determined in male rats, and low-density lipoprotein level was determined at 10 mg/kg; assay type: functional; outline: as §1
[4] = Inhibitory activity against RNA polymerase was determined; set-up: species or system Escherichia coli
Outline: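 E. coli DNA-dependent RNA polymerase inhibition measured in vitro on ether-extracted, permeabilized E. coli cells.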

[5] = tested on: Rattus norvegicus; assay: Hypolipidemic activity was determined by measuring the % serum HDL in hypercholesterolemic RICO rat at a dose of 10 mg/kg; assay type: functional, organism-based; set-up: dose 10 mg/kg
Outline: (§2)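 Genetically hypercholesterolemic RICO rats (Tif:RAI,f,SPF) were dosed orally for 7 days. Sera were collected after a 16 h fast and pooled in pairs. LDL (1.006–1.040 g/cm³) and HDL infranatant were separated by ultracentrifugation. Cholesterol and triglycerides were measured enzymatically. Results are % change versus vehicle control, mean ± SEM of four pools.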

[6] = tested on: Rattus norvegicus; assay: Hypolipidemic activity was determined by measuring the % serum HDL in hypercholesterolemic RICO rat at a dose of 3 mg/kg; assay type: functional, organism-based; set-up: dose 3 mg/kg; outline: as §2
[7] = tested on: Rattus norvegicus; assay: Hypolipidemic activity was determined by measuring the % serum HDL in hypercholesterolemic RICO rat at a dose of 30 mg/kg; assay type: functional, organism-based; set-up: dose 30 mg/kg; outline: as §2
[8] = tested on: Rattus norvegicus; assay: Hypolipidemic activity was determined by measuring the % serum HDL in normal rat at a dose of 1 mg/kg; assay type: functional, organism-based; set-up: dose 1 mg/kg
Outline: (§3)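 Normal male Wistar rats (200–230 g), eight per group, were dosed orally in PEG 400 once daily for 7 days. They were fasted 16 h and killed 24 h after the last dose. Serum from pairs was pooled and LDL/HDL fractions were ultracentrifuged. Cholesterol and triglycerides were measured enzymatically. Results are % versus vehicle control, mean ± SEM of four pools, Student's t test.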

[9] = tested on: Rattus norvegicus; assay: Hypolipidemic activity was determined by measuring the % serum HDL in normal rat at a dose of 3 mg/kg; assay type: functional, organism-based; set-up: dose 3 mg/kg; outline: as §3
[10] = tested on: Rattus norvegicus; assay: Hypolipidemic activity was determined by measuring the % serum HDL in normal rat at a dose of 30 mg/kg; assay type: functional, organism-based; set-up: dose 30 mg/kg; outline: as §3
[11] = tested on: Rattus norvegicus; assay: Hypolipidemic activity was determined by measuring the % serum HDL-cholesterol in normal rat at the specified dose of 10 mg/kg; assay type: functional, organism-based; set-up: dose 10 mg/kg
Outline: (§4)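 Male Wistar rats (200–230 g, n=8 per group) were given oral doses in PEG 400 and fasted 16 h before being killed under pentothal. Paired sera were pooled with 0.05% EDTA and 0.01% thimerosal, and LDL/HDL were separated by ultracentrifugation. Cholesterol was measured enzymatically. Results are % versus vehicle control, mean ± SEM of four serum pools, Student's t test.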

[12] = tested on: Rattus norvegicus; assay: Hypolipidemic activity was determined by measuring the % serum HDL-cholesterol in normal rat at the specified dose of 30 mg/kg; assay type: functional, organism-based; set-up: dose 30 mg/kg; outline: as §4
[13] = tested on: Rattus norvegicus; assay: Hypolipidemic activity was determined by measuring the % serum cholesterol in hypercholesterolemic RICO rat at a dose of 10 mg/kg; assay type: functional, organism-based; set-up: dose 10 mg/kg; outline: as §2
[14] = tested on: Rattus norvegicus; assay: Hypolipidemic activity was determined by measuring the % serum cholesterol in hypercholesterolemic RICO rat at a dose of 3 mg/kg; assay type: functional, organism-based; set-up: dose 3 mg/kg; outline: as §2
[15] = tested on: Rattus norvegicus; assay: Hypolipidemic activity was determined by measuring the % serum cholesterol in hypercholesterolemic RICO rat at a dose of 30 mg/kg; assay type: functional, organism-based; set-up: dose 30 mg/kg; outline: as §2
[16] = tested on: Rattus norvegicus; assay: Hypolipidemic activity was determined by measuring the % serum cholesterol in normal rat at a dose of 1 mg/kg; assay type: functional, organism-based; set-up: dose 1 mg/kg; outline: as §3
[17] = tested on: Rattus norvegicus; assay: Hypolipidemic activity was determined by measuring the % serum cholesterol in normal rat at a dose of 10 mg/kg; assay type: functional, organism-based; set-up: dose 10 mg/kg; outline: as §3
[18] = tested on: Rattus norvegicus; assay: Hypolipidemic activity was determined by measuring the % serum cholesterol in normal rat at a dose of 3 mg/kg; assay type: functional, organism-based; set-up: dose 3 mg/kg; outline: as §3
[19] = tested on: Rattus norvegicus; assay: Hypolipidemic activity was determined by measuring the % serum cholesterol in normal rat at a dose of 30 mg/kg; assay type: functional, organism-based; set-up: dose 30 mg/kg; outline: as §3
[20] = tested on: Rattus norvegicus; assay: Hypolipidemic activity was determined by measuring the % serum cholesterol in rat at the specified dose of 10 mg/kg; assay type: functional, organism-based; set-up: dose 10 mg/kg; outline: as §4
[21] = tested on: Rattus norvegicus; assay: Hypolipidemic activity was determined by measuring the % serum cholesterol in rat at the specified dose of 30 mg/kg; assay type: functional, organism-based; set-up: dose 30 mg/kg; outline: as §4
[22] = tested on: Rattus norvegicus; assay: Hypolipidemic activity was determined by measuring the % serum LDL-cholesterol in hypercholesterolemic RICO rat at a dose of 10 mg/kg; assay type: functional, organism-based; set-up: dose 10 mg/kg; outline: as §2
[23] = tested on: Rattus norvegicus; assay: Hypolipidemic activity was determined by measuring the % serum LDL-cholesterol in hypercholesterolemic RICO rat at a dose of 3 mg/kg; assay type: functional, organism-based; set-up: dose 3 mg/kg; outline: as §2
[24] = tested on: Rattus norvegicus; assay: Hypolipidemic activity was determined by measuring the % serum LDL-cholesterol in hypercholesterolemic RICO rat at a dose of 30 mg/kg; assay type: functional, organism-based; set-up: dose 30 mg/kg; outline: as §2
[25] = tested on: Rattus norvegicus; assay: Hypolipidemic activity was determined by measuring the % serum LDL in normal rat at a dose of 1 mg/kg; assay type: functional, organism-based; set-up: dose 1 mg/kg; outline: as §3
[26] = tested on: Rattus norvegicus; assay: Hypolipidemic activity was determined by measuring the % serum LDL in normal rat at a dose of 10 mg/kg; assay type: functional, organism-based; set-up: dose 10 mg/kg; outline: as §3
[27] = tested on: Rattus norvegicus; assay: Hypolipidemic activity was determined by measuring the % serum LDL in normal rat at a dose of 3 mg/kg; assay type: functional, organism-based; set-up: dose 3 mg/kg; outline: as §3
[28] = tested on: Rattus norvegicus; assay: Hypolipidemic activity was determined by measuring the % serum LDL in normal rat at a dose of 30 mg/kg; assay type: functional, organism-based; set-up: dose 30 mg/kg; outline: as §3
[29] = tested on: Rattus norvegicus; assay: Hypolipidemic activity was determined by measuring the % serum triglycerides in normal rat at a dose of 3 mg/kg; assay type: functional, organism-based; set-up: dose 3 mg/kg; outline: as §3
[30] = tested on: Rattus norvegicus; assay: Hypolipidemic activity was determined by measuring the % serum triglycerides in normal rat at a dose of 30 mg/kg; assay type: functional, organism-based; set-up: dose 30 mg/kg; outline: as §3
[31] = tested on: Rattus norvegicus; assay: Hypolipidemic activity was determined by measuring the % serum LDL-cholesterol in normal rat at the specified dose of 30 mg/kg; assay type: functional, organism-based; set-up: dose 30 mg/kg; outline: as §4
[32] = tested on: Rattus norvegicus; assay: Hypolipidemic activity was determined by measuring the % serum triglycerides in hypercholesterolemic RICO rat at a dose of 10 mg/kg; assay type: functional, organism-based; set-up: dose 10 mg/kg; outline: as §2
[33] = tested on: Rattus norvegicus; assay: Hypolipidemic activity was determined by measuring the % serum triglycerides in hypercholesterolemic RICO rat at a dose of 3 mg/kg; assay type: functional, organism-based; set-up: dose 3 mg/kg; outline: as §2
[34] = tested on: Rattus norvegicus; assay: Hypolipidemic activity was determined by measuring the % serum triglycerides in hypercholesterolemic RICO rat at a dose of 30 mg/kg; assay type: functional, organism-based; set-up: dose 30 mg/kg; outline: as §2
[35] = tested on: Rattus norvegicus; assay: Hypolipidemic activity was determined by measuring the % serum LDL-cholesterol in normal rat at the specified dose of 10 mg/kg; assay type: functional, organism-based; set-up: dose 10 mg/kg; outline: as §4
[36] = tested on: Rattus norvegicus; assay: Hypolipidemic activity was determined by measuring the % serum triglycerides in normal rat at a dose of 1 mg/kg; assay type: functional, organism-based; set-up: dose 1 mg/kg; outline: as §3
[37] = tested on: Rattus norvegicus; assay: Hypolipidemic activity was determined by measuring the % serum triglycerides in normal rat at a dose of 10 mg/kg; assay type: functional, organism-based; set-up: dose 10 mg/kg; outline: as §3
[38] = tested on: Staphylococcus aureus; assay: Antibacterial activity against Staphylococcus aureus 10B; assay type: functional
Outline: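 Agar dilution on DST agar with 2-fold drug dilutions. Inoculum of 10⁴ viable S. aureus 10B was taken from liquid-nitrogen stock, thawed 30 min and not subcultured. It was applied by multipoint replicator and incubated overnight at 37 °C. MIC is the lowest concentration inhibiting growth relative to control cultures.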

[39] = tested on: Rattus norvegicus; assay: Hypolipidemic activity was determined by measuring the % serum HDL in normal rat at a dose of 10 mg/kg; assay type: functional, organism-based; set-up: dose 10 mg/kg; outline: as §3

IC50 [4]: > 100 µg/mL
MIC [38]: 64 µg/mL (≈ 59.2 µM)
Compound: COC1/C=C/OC2(C)Oc3c(C)c(OC(=O)C(C)(C)C)c4c(c3C2=O)C(=O)C(N2CCN(Cc3c(C)cc(C)cc3C)CC2)=C(C4=O)N(C(=O)C(C)(C)C)C(=O)/C(C)=C\C=C\C(C)C(O)C(C)C(O)C(C)C(OC(C)=O)C1C (centres undefined)
Activity [1]: -30%
Activity [2]: -33%
Activity [3]: -55%
Serum HDL-cholesterol [5]: -24%
Serum HDL-cholesterol [6]: -6%
Serum HDL-cholesterol [7]: -45%
Serum HDL-cholesterol [8]: 0%
Serum HDL-cholesterol [9]: -4%
Serum HDL-cholesterol [10]: -34%
Serum HDL-cholesterol [11]: -11%
Serum HDL-cholesterol [12]: -27%
Serum cholesterol [13]: -29%
Serum cholesterol [14]: -12%
Serum cholesterol [15]: -50%
Serum cholesterol [16]: -5%
Serum cholesterol [17]: -19%
Serum cholesterol [18]: -4%
Serum cholesterol [19]: -27%
Serum cholesterol [20]: -16%
Serum cholesterol [21]: -33%
Serum LDL-cholesterol [22]: -53%
Serum LDL-cholesterol [23]: -35%
Serum LDL-cholesterol [24]: -69%
Serum LDL-cholesterol [25]: -8%
Serum LDL-cholesterol [26]: -56%
Serum LDL-cholesterol [27]: -34%
Serum LDL-cholesterol [28]: -51%
Serum triglyceride [29]: 14%
Serum triglyceride [30]: -22%
Serum LDL-cholesterol [31]: -68%
Serum triglyceride [32]: -32%
Serum triglyceride [33]: -11%
Serum triglyceride [34]: -47%
Serum LDL-cholesterol [35]: -26%
Serum triglyceride [36]: 14%
Serum triglyceride [37]: -17%
Serum HDL-cholesterol [39]: -21%
